Source: PubChem
Most compounds without a hit are left out; they make up all but 3.1% or so of the library.
E-selectin induc = E-selectin induction in HUVECs, primary screen, imaging, HUVEC, immunofluorescence imaging, single point. P16581. normalized: neutral wells 0, TNF-alpha wells 100. activation, % at 7.58 µM. hit rate 0.37% among 260,000;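 active = mean E-selectin-positive cell signal at least 10% of the positive control, reached in at least 60% of replicates, without over 20% cell loss; inconclusive = no rule given, readout overlaps actives, possibly toxicity-flagged; inactive = the rest, including those meeting only one limit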
Target sequence (P16581 whole entry, looked up): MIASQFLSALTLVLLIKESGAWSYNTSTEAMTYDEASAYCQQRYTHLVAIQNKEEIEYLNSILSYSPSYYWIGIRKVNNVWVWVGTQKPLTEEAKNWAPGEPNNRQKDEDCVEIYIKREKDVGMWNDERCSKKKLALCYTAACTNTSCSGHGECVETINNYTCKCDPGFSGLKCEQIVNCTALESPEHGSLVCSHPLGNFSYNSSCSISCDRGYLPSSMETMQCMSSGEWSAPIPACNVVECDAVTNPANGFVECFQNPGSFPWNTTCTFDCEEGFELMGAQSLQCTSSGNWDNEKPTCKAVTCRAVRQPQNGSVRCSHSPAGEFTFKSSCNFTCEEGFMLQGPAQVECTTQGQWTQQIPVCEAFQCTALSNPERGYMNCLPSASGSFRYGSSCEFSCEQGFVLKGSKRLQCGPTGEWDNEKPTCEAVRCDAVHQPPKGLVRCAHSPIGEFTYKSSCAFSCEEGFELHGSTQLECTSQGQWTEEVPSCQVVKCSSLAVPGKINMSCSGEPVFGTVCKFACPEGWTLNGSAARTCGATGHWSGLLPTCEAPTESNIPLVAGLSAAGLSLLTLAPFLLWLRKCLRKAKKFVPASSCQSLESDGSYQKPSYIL
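Read-out basis: % PE-positive cells; Test system: HUVEC primary endothelial cells; Technique: immunofluorescence imaging; Dosing: single-point compound dose.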
DENV2 CPE rescue = inhibitors of DENV2 cytopathic effect, primary screen, cell-based, plate reader, single concentration; DENV2-infected cells, cytopathic effect rescue; CPE inhibition, % at 9.99 µM; hit rate 1.7% among 350,000; AID 651640, 2012; in the data active = CPE inhibition above about 20%, passing the limit was not always enough; inconclusive = no clear call, values can overlap the other calls; tested in BHK-21 cells;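 note: 0% = median of neutral control wells and 100% = median of positive control wells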
miR122 inh = miR-122 Renilla sensor signal increase in Huh7, primary screen, miR-122 inhibitor project, cell-based, single point, plate reader; hit rate 0.3% among 340,000; activation (reporter increase), % at 12.5 µM; AID 602342, 2012; Huh7 miR-122 Renilla luciferase sensor, 48 h; neutral wells = 0, positive control = 100;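 active = mean replicate activation score at least 90 and every replicate individually at or above 90; inconclusive = only one of the two criteria met; inactive = neither criterion met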;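 note: higher luciferase means less miR-122 activity so hits act as miR-122 inhibitors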
Cneo AK release = Cryptococcus neoformans cell lysis inducers, primary screen, AK release luminescence, single concentration; lysis activity, % at 15 µM; hit rate 0.2% among 360,000; C. neoformans lysis, adenylate kinase release luminescence, 4 h; normalised: neutral wells 0, clomiphene wells 100;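 active = mean lysis activity across replicates of at least 80%, whatever share of replicates individually reach that level; inactive = mean lysis activity below 80%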
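Test system: log-phase Cryptococcus neoformans yeast cells; Quantity: yeast cell density of 5 × 10^6 cells/mL; Buffer or medium: YPD; Doses: single compound concentration per well; Timing: 4 h at 37 °C static, read 1 h later; Measured by: AK luminescence; Read-out basis: lysis from increased AK signal; Control set: Clomiphene as positive control.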
Ecoli rRNA inh = reduced GFP signal of wild-type E. coli, primary screen, bacterial rRNA inhibitor project, GFP/RFP fluorescence, OD600, single point; hit rate 1.6% among 350,000; E. coli WT GFP vs humanized-ribosome RFP mutants, 24 h; hits give low values; DMSO median 0, no signal -100; AID 720706, 2013; GFP signal change (wild-type ribosome), % (no concentration beside the values);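 active = significant combined selectivity score with lowered wild-type GFP, culture density cut under 30%, mutant RFP and density less affected; inactive = any of these conditions unmet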
Starred values were filed as active, the others as inactive; u = inconclusive; x = no result shown; [ ] = another dose, or the depositor's remark.

SMILES	E-selectin induc	DENV2 CPE rescue	miR122 inh	Cneo AK release	Ecoli rRNA inh
Cc1nc(N2CCN(c3ccccn3)CC2)c2c(C)c(C(=O)Nc3ccc(F)cc3Cl)sc2n1	43.5*	-2.8	-4.4	-2.8	-0.2
CC1CC(C)CN(C(=O)COC(=O)c2nccnc2N)C1 (centres undefined)	0.2	45.1*	-0.4	2.7	x
C#CCOCCOCCOCCNc1nc(N2CCN(C(=O)CCCCCCCCCCNC(=O)[C@H](CO)n3cc(CCCSC)nn3)CC2)nc(N2CCN(C(=O)CCCCCCCCCCNC(=O)[C@H](CO)n3cc(CCCSC)nn3)CC2)n1	-0.1	121.4*	x	-1.6	8.6
CCCC#Cc1ccc2c(c1)O[C@H](CN(C)Cc1cccnc1)[C@@H](C)CN([C@@H](C)CO)S2(=O)=O	0.0	25.5*	53.7[16.7 µM]	-4.4	-47.2
CCOC(=O)c1cccc(OC(=O)CCNC(=O)c2ccc(Cl)cc2)c1	0.2	-1.6	x	-0.4	-28.5*
C[C@H]1CCCCO[C@H](CN(C)C(=O)NC2CCCCC2)[C@@H](C)CN([C@@H](C)CO)C(=O)c2cc(NC(=O)Nc3ccc(F)cc3)ccc2O1	x	31.7*	x	x	1.6
Cc1ccc(S(=O)(=O)Nc2cccc3c2O[C@@H](CN(C)C(=O)NC2CCCCC2)[C@H](C)CN([C@H](C)CO)C3=O)cc1	0.4	18.3	11.2[16.7 µM]	40.0	1.3
COC(=O)c1ccc2nc(-c3ccccc3)c(Cc3ccc(C)cc3)n2c1	0.2	4.1	x	x	-27.1*
COc1ccc2c(c1)Sc1ccccc1N2	5.5	3.2	x	x	-13.0
CS(=O)(=O)N1C[C@H](O)COC[C@@H]2O[C@H](CC(=O)NCc3ccc(-c4ccccc4)cc3)CC[C@H]21	0.3	7.1	-1.5[16.7 µM]	-2.2	-31.2
O=C(Nc1ccc(Cl)c(Cl)c1)c1ccncc1	x	x	17.2	-1.4	x
O=C(N[C@H]1CC[C@H](CCn2cc(-c3ccccn3)nn2)O[C@H]1CO)c1ccc(F)cc1	-0.1	-0.1	x	83.1*	1.9
COc1cc(NC(=O)CSCc2ccc(Cl)cc2Cl)c(C(=O)O)cc1OC	x	-0.6	2.8	-1.6	-20.4*
O=C(c1ccco1)N1CCN(C(=O)c2ccco2)CC1	-0.1	2.0	x	x	5.7
CCC(=O)N1[C@@H](C#N)[C@H](c2ccccc2-c2ccccc2)[C@@H]1CO	0.0	46.8*	x	x	1.6
Cc1ccccc1-c1ccc([C@H]2[C@H](CO)N3C(=O)CN(C(=O)NC4CCCC4)C[C@@H]23)cc1	0.1	-8.2	x	x	-0.3
C[C@@H]1CN([C@H](C)CO)C(=O)c2cc(-c3cccnc3)cnc2O[C@H]1CN(C)C	0.8	x	10.4[16.7 µM]	41.0	2.5
CCN(C[C@H]1N[C@@](Cc2ccccc2)(C(=O)OC)[C@H]2C(=O)N(C)C(=O)[C@@H]12)S(=O)(=O)c1ccc(OC(F)(F)F)cc1	x	83.5*	5.7	1.2	3.3
C[C@@H]1CCCCO[C@H](CN(C)C(=O)c2ccncc2)[C@@H](C)CN([C@H](C)CO)C(=O)c2cc(NC(=O)C3CCCCC3)ccc2O1	-0.1	x	-0.2[16.7 µM]	x	2.8
Cc1ccc(C(=O)NC(=O)CSc2nncn2C)cc1	0.3	4.2	x	4.2	7.9
Cc1ccc(S(=O)(=O)NC(C)CCc2ccccc2)cc1 (centres undefined)	x	x	10.3	-0.4	x
O=C(Nc1ccc(F)cc1)N[C@@H]1CC[C@@H](CCn2cc(-c3ccc(F)cc3)nn2)O[C@H]1CO	0.2	21.7*	x	-2.6	2.7
CCCC(=O)Nc1ccc2c(c1)C(=O)N(C)[C@H]1CC[C@@H](CC(=O)NCCOC)O[C@@H]1CO2	0.1	-3.6	40.0[16.7 µM]	55.0	1.4
COc1ccc(C=CC(=O)c2cc(O)ccc2O)cc1	0.5	-2.4	x	8.2	-36.3*
C[C@@H]1CCCCO[C@@H](CN(C)C(=O)Nc2ccc3c(c2)OCO3)[C@@H](C)CN([C@H](C)CO)C(=O)c2cc(NC(=O)c3ccccc3)ccc2O1	-0.1	20.4*	8.7[16.7 µM]	5.3	4.7
SMILES	E-selectin induc	DENV2 CPE rescue	miR122 inh	Cneo AK release	Ecoli rRNA inh
O=c1cc(CSc2nc(NCc3ccccc3)c3ccccc3n2)nc2ccc(Cl)cn12	1.1	-3.1	-5.4	0.7	-31.8*
Cc1ccccc1CNS(=O)(=O)c1ccccc1[N+](=O)[O-]	x	-10.1	30.9	4.4	-28.2*
Cc1noc(C)c1S(=O)(=O)Nc1ccc2c(c1)C(=O)N([C@H](C)CO)C[C@H](C)[C@@H](CN(C)C(=O)Nc1ccc(C(F)(F)F)cc1)OCCCC[C@H](C)O2	0.0	4.1	-7.5[16.7 µM]	1.7	0.5
C[C@@H](NC(=O)[C@@H]1[C@@H](CO)[C@@H]2Cn3c(cccc3=O)[C@@H]2N1CC1CC1)c1ccccc1	-0.1	12.8	6.4[16.7 µM]	-3.0	1.0
O=C(N[C@H]1CC[C@H](CCn2cc(C3(O)CCCC3)nn2)O[C@H]1CO)C1CCOCC1	5.5	31.7*	x	45.8	3.9
CN(C)CCCNC(=O)[C@@H]1[C@@H](CO)[C@@H]2Cn3c(ccc(-c4cccc(F)c4)c3=O)[C@H]1N2	2.1	u	x	x	3.8
COc1ccc2c3c(n(C)c2c1)[C@H](CO)N(C)CC31CCN(C(=O)CN2CCOCC2)CC1	-0.3	52.9*	x	x	5.3
CCCNC(=O)[C@H]1[C@H](CO)[C@H]2Cn3c(ccc(-c4cccc(C(=O)N(C)C)c4)c3=O)[C@@H]1N2	-0.1	-4.4	6.8[16.7 µM]	54.7	2.0
COC(=O)C[C@H]1CC[C@H]2[C@H](COc3ccc(NC(=O)Nc4cccc(Cl)c4)cc3C(=O)N2C)O1	0.3	-4.1	20.2[16.7 µM]	-4.5	-7.0
C[C@@H]1CN([C@H](C)CO)C(=O)c2c(c3ccccc3n2C)-c2ccccc2CO[C@H]1CN(C)Cc1cccnc1	x	x	x	x	-3.9
COc1ccc(NC(=O)N(C)C[C@@H]2Oc3ccc(NC(=O)c4ccncc4)cc3CC(=O)N([C@H](C)CO)C[C@@H]2C)cc1	226.3*	44.0*	4.4[16.7 µM]	-10.9	5.8
Cc1ccc(C(O)Cn2cc([N+](=O)[O-])nc2C)cc1 (centres undefined)	x	10.5	x	-3.8	-1.1
C=C[C@@H](C)[C@@H](OC(=O)Nc1ccc(OC)cc1)c1ccc(OCCO)cc1	x	13.1	x	-1.7	x
OCC1OC(n2cnc3c(NCc4ccccc4O)ncnc32)C(O)C1O (centres undefined)	-0.3	-2.7	571.6*	x	3.5
Cc1csc(NC(=O)CSCC(=O)O)c1-c1nc2ccccc2s1	0.5	-2.4	x	x	-50.7*
C[C@@H]1CN([C@@H](C)CO)C(=O)c2cccc(NC(=O)c3cnccn3)c2O[C@@H]1CN(C)Cc1ccc(C(=O)Nc2ccccc2N)cc1	1.4	-0.5	128.8*[16.7 µM]	-5.0	-2.7
COc1ccc2c3c(n(C)c2c1)[C@H](CO)N(C(=O)C1CCOCC1)CC31CCN(C(=O)c2ccncc2)CC1	x	x	x	x	-1.6
CN1CCN(C(=O)C[C@@H]2CC[C@H]3[C@@H](COC[C@H](O)CN3C(=O)C3CCCC3)O2)CC1	0.0	76.1*	-6.0[16.7 µM]	-6.0	6.5
